Published values of several laboratories.
Protocols differ between the studies behind these lines.

SMILES	species	sample	route	dose	notes	Tmax
CCCCOC(=O)N1CCN(C(=O)[C@H](CP(=O)(O)O)NC(=O)c2cc(N3CC[C@H](OC)C3)nc(-c3ccccc3)n2)CC1	human	plasma	subcutaneous	16 mg	single dose	0.733 h
O=C(Nc1c(Cl)cncc1Cl)c1ccc(OC(F)F)c(OCC2CC2)c1	human	plasma	oral	0.5 mg	single dose	0.75 h
CCCOc1ccc([C@H]2CNC(=O)N2c2ccc3[nH]cnc3c2)cc1	human	plasma	oral	200 mg	single dose, fed, healthy volunteers	2 h
c1cnc2ccc(Nc3nc(NC4CC4)c4nc[nH]c4n3)cc2c1	human	plasma	oral	800 mg/m²	patients	5 h
Nc1cc(C(F)(F)F)c(-c2cc(N3CCOCC3)nc(N3CCOCC3)n2)cn1	human	plasma	oral	50 mg/day	patients	1.02 h
CC(C)n1cc(C#N)c2cc(-n3cc(C(=O)O)cn3)ccc21	human	plasma	oral	200 mg	single dose, fed, healthy volunteers	5 h
CCc1nc2c(C)cc(N3CCN(CC(=O)N4CC(O)C4)CC3)cn2c1N(C)c1nc(-c2ccc(F)cc2)c(C#N)s1	human	plasma	oral	150 mg	fed, healthy volunteers	1 h
C[C@@H](c1ccc2nccn2c1)n1nnc2ncc(-c3cnn(C)c3)nc21	human	plasma	oral	200 mg		2.5 h
C#C[C@]1(COP(=O)(O)OP(=O)(O)OP(=O)(O)O)O[C@@H](n2cnc3c(N)nc(F)nc32)C[C@@H]1O	human	plasma	oral	100 mg	single dose	24 h
Cc1nc(-c2cn3c(n2)-c2ccc(-c4cnn(C(C)(C)C(N)=O)c4)cc2OCC3)n(C(C)C)n1	human	plasma	oral	6 mg	patients	2.05 h
CO[C@@H]1[C@H](OC(=O)N2CC(CCN3CCOCC3)C2)CC[C@]2(CO2)[C@H]1[C@@]1(C)O[C@@H]1CC=C(C)C	human	plasma	subcutaneous	0.2 mg	single dose, healthy volunteers	0.28 h
CC(C)[C@](O)(c1ccc2cc(OC(F)F)c(OC(F)F)cc2c1)c1c[nH]nn1	female human	plasma	oral	600 mg	single dose	2.5 h
C[C@@]1(c2cc(NC(=O)c3ccc(C#N)cn3)ccc2F)C=CSC(N)=N1	male human	plasma	oral	1 mg	single dose	0.75 h
C[C@@H](Nc1cc(F)cc(F)c1)c1cc(C(=O)N(C)C)cc2c(=O)cc(N3CCOCC3)oc12	human	plasma	oral	240 mg	single dose, patients	1.75 h
FC(F)(F)c1ccc(CNc2ccc(Cc3c[nH]c4ncc(Cl)cc34)cn2)cn1	human	plasma	oral	600 mg	single dose	2.5 h
CC(C)(O)c1ccccc1-c1ccc2[nH]c(/C=C/c3ccc(C(F)(F)F)cc3)nc2c1	male human	plasma	oral	30 mg	single dose, fasted	3.03 h
CCO[C@H]1CCN(Cc2c(OC)cc(C)c3[nH]ccc23)[C@H](c2ccc(C(=O)O)cc2)C1	human	plasma	oral	100 mg	multiple doses, twice daily, patients	1.53 h

SMILES	species	sample	route	dose	notes	Tmax
C=CC(=O)N1CCC(Oc2cc3c(Nc4ccc(Cl)c(Cl)c4F)ncnc3cc2OC)CC1	human	plasma	oral	16 mg	single dose, fed	3.01 h
C=CC(=O)N(C)CCOc1c(N)ncnc1-c1cc(F)cc(NC(=O)c2ccc(C3CC3)cc2F)c1C	human	blood	oral	600 mg	single dose, healthy volunteers	1.02 h
CS(=O)(=O)CCC#N	human	plasma	oral	300 mg	single dose, fasted	1.5 h
Cc1nc(NC(=O)N2CCC[C@H]2C(N)=O)sc1-c1ccnc(C(C)(C)C(F)(F)F)c1	human	plasma	oral	270 mg	patients	2.02 h
CC(C)(Sc1ccncc1-c1ccc(C#N)c2ccccc12)C(=O)O	male human	plasma	oral	5 mg	single dose, fasted, healthy volunteers	0.63 h
CO[C@H]1/C=C\C=C(/C)C(=O)NC2=CC(=O)C(NCCN(C)C)=C(C[C@@H](C)C[C@H](OC)[C@H](O)[C@@H](C)/C=C(\C)[C@@H]1OC(N)=O)C2=O	human	plasma	intravenous	12 mg/m²	patients, infusion	1 h
CC(C)[C@H](N)C(=O)NCCCS(=O)(=O)O	human	plasma	oral	171 mg	multiple doses, twice daily, fasted	0.5 h
COc1cc(N2CCC(N3CCN(C)CC3)CC2)ccc1Nc1ncnc(Nc2ccccc2S(=O)(=O)C(C)C)n1	human	plasma	oral	25 mg	multiple doses, patients	2.48 h
C/C(=C\c1csc(C)n1)[C@@H]1C[C@@H]2O[C@]2(C)CCC[C@H](C)[C@H](O)[C@@H](C)C(=O)C(C)(C)[C@@H](O)CC(=O)N1	human	plasma	intravenous	15 mg/m²	patients	0.8 h
NS(=O)(=O)NCCNc1nonc1C(=NO)Nc1ccc(F)c(Br)c1	human	plasma	oral	500 mg	multiple doses, twice daily, steady state, patients	2 h
CCOc1ccc(Cc2cc([C@@H]3O[C@H](CO)[C@@H](O)[C@H](O)[C@H]3O)ccc2Cl)cc1	human	plasma	oral	10 mg	multiple doses, steady state	0.77 h
CCc1nc(C(N)=O)c(Nc2ccc(N3CCC(N4CCN(C)CC4)CC3)c(OC)c2)nc1NC1CCOCC1	human	plasma	oral	300 mg	multiple doses, patients	6.93 h
Cn1cc(-c2ccc(S(=O)(=O)[C@@H]3C[C@@H](C(=O)NC4(C#N)CC4)N(C(=O)C4(C(F)(F)F)CC4)C3)c(C(F)(F)F)c2)cn1	human	plasma	oral	100 mg	single dose, fed	5 h
COc1ccc([C@@H]2CN(C(=O)[C@@H](O)CO)C[C@@]2(C)[C@@H](C)O)cc1OC1CN(c2ccc(C)cn2)C1	human	plasma	oral	30 mg	single dose, healthy volunteers	3.88 h
O=C(O)C[C@H](O)C[C@H](O)/C=C/c1c(C2CC2)nc2ccccc2c1-c1ccc(F)cc1	human	plasma	oral	2 mg	single dose, fed, healthy volunteers, tablet	1.13 h
Oc1cc(O)c2c(c1)O[C@@H](c1ccc(O)c(O)c1)[C@@H](O)C2	human	plasma	oral	10 mg	single dose	1 h
